pEC50: −log10 of the molar value. Several values for one entry are separate records, joined by “and”; a condition that tells them apart may be missing. Equal values may be shown once.
Legend:
Assay type in all cases: functional, cell-based
[1] = TNF-alpha release is determined to know human (JN.24 cloned) V gamma-2 V delta-2 T cell stimulation
Method in brief: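 JN.24 CD4+ clone, 1×10^5 cells/well, cultured in duplicate or triplicate with half-log antigen dilutions and 1×10^5 glutaraldehyde-fixed (0.05%) CP.EBV B cells as APC (1:1). Supernatants collected after 18 h; TNF-α quantified by sandwich ELISA against a TNF-α standard curve; EC50 from dose response.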

[2] = Proliferation of human (JN.24 cloned) V gamma-2 V delta-2 T cell
Method in brief: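 JN.24 CD4+ clone, 1×10^5 cells/well, stimulated in duplicate or triplicate with half-log dilutions of antigen plus 1×10^5 CP.EBV B cells fixed with 0.05% glutaraldehyde (1:1). Supernatant removed at 18 h, then cultures pulsed with 1 µCi 3H-thymidine and harvested 16–18 h later; mean proliferation gives EC50.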

[3] = Proliferation of human (12g12 cloned) V gamma-2 V delta-2 T cell
Method in brief: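 Clone 12G12 at 1×10^5 cells/well with 1×10^5 fixed Va2 fibrosarcoma cells as APC (1:1), exposed in duplicate or triplicate to half-log antigen dilutions. After 18 h supernatant removal, 1 µCi 3H-thymidine pulse; harvest 16–18 h later; EC50 from mean proliferation.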

[4] = TNF-alpha release is determined to know human (12g12 cloned) V gamma-2 V delta-2 T cell stimulation
Method in brief: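 12G12 cells (1×10^5/well) cocultured 1:1 with glutaraldehyde-fixed Va2 transformed fibrosarcoma cells as APC and half-log antigen dilutions, in duplicate or triplicate. Supernatant taken at 18 h, TNF-α measured by sandwich ELISA against a standard curve; EC50 from dose response.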

Row | pEC50 ([1]; Homo sapiens, T-cell) | pEC50 ([4]; Homo sapiens, T-cell) | pEC50 ([4]; t-cell) | pEC50 ([1]; t-cell) | Compound | pEC50 ([2]; Homo sapiens, T-cell) | pEC50 ([3]; Homo sapiens, T-cell) | pEC50 ([3]; t-cell) | pEC50 ([2]; t-cell)
1 |  |  | 8.89 and 8.43 |  | C[C@@]1(CCOP(=O)(O)OP(=O)(O)O)CO1 |  | 9.00 | 9.00 | 8.85 and 8.51 and 8.89
2 | < 4.00 |  |  |  | O=P(O)(O)OP(=O)(O)OCC[C@H]1CO1 | < 4.00 |  |  | 
3 |  |  | 8.10 and 8.52 | 5.54 and 6.46 and 5.96 | CC1(CCOP(=O)(O)OP(=O)(O)O)CO1 (single isomer, unassigned) |  | 9.30 | 9.22 | 

The remaining lines, values behind:

Row | Compound | pEC50 ([1]; Homo sapiens, T-cell) | pEC50 ([4]; Homo sapiens, T-cell) | pEC50 ([4]; t-cell) | pEC50 ([1]; t-cell) | pEC50 ([2]; Homo sapiens, T-cell) | pEC50 ([3]; Homo sapiens, T-cell) | pEC50 ([3]; t-cell) | pEC50 ([2]; t-cell)
4 | O=P(O)(O)OP(=O)(O)OCC[C@@H](O)CBr | 6.30 |  |  |  | 5.92 |  |  | 
5 | O=P(O)(O)OP(=O)(O)OCC[C@H](O)CBr | 5.70 |  |  |  | 5.40 |  |  | 
6 | C[C@@](O)(CBr)CCOP(=O)(O)OP(=O)(O)O |  | 8.05 | 8.10 |  |  | 9.05 | 9.10 | 
7 | C[C@](O)(CBr)CCOP(=O)(O)OP(=O)(O)O |  | 8.30 | 8.40 |  | 6.77 |  | 8.85 and 9.30 | 6.92 and 6.96 and 7.07
8 | O=P(O)(O)OP(=O)(O)OCC[C@@H]1CO1 | < 4.00 |  |  |  | < 4.00 |  |  | 

From ChEMBL document CHEMBL1137030, “Synthesis of chiral phosphoantigens and their activity in gamma delta T cell stimulation” (Bioorg Med Chem Lett, 2004)
